{"source": "ChEMBL document CHEMBL5335790", "about": "“Design, synthesis and biological evaluation of novel 2,4-thiazolidinedione derivatives able to target the human BAG3 protein” (Eur J Med Chem, 2023)", "assay_type_in_all_cases": "functional", "key": {"HD-MB03 [1]": {"test_system": "HD-MB03", "experiment": "Antiproliferative activity against human HD-MB03 cells assessed as cell growth inhibition incubated for 72 hrs by resazurin dye based analysis", "how_it_was_run": "(§1)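 Cells seeded at 2000/well, treated 24 h later with compounds in a 6-point 2-fold dose series, duplicate wells, two independent experiments. After 72 h, resazurin was added at 44 µM final for 3 h at 37 °C and fluorescence was read at 590 nm. Viability was normalized to 1 µM bortezomib (positive) and 0.5% DMSO (negative) controls. GI50 is the mean ± SEM of dose-response curves.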"}, "HD-MB03 [2]": {"test_system": "HD-MB03", "experiment": "Induction of cell cycle arrest in human HD-MB03 cells assessed as accumulation of cells at G2/M phase at 10 uM incubated for 48 hrs by RNase/PI staining based cytofluorimetric analysis (reference value: 4.4%)"}, "HD-MB03 [3]": {"test_system": "HD-MB03", "experiment": "Cytotoxicity against human HD-MB03 cells assessed as inhibition of cell growth at 20 uM incubated for 72 hrs by resazurin dye based analysis relative to control", "how_it_was_run": "(§2)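 Resazurin viability in HD-MB03 cells, 2000/well, single-agent arm of the 6x6 matrix. Inhibitor was added 24 h after seeding, in a 6-point 2-fold series, duplicates, two independent experiments. After 72 h exposure, resazurin was added at 44 µM final for 3 h at 37 °C and fluorescence read at 590 nm. Viability normalized to 1 µM bortezomib and 0.5% DMSO controls.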"}, "HD-MB03 [4]": {"test_system": "HD-MB03", "experiment": "Sensitization of chemotherapy induced cytotoxicity against human HD-MB03 cells assessed as inhibition of cell growth at 10 uM incubated for 72 hrs in presence of 1 unit of vincristine, etoposide, cisplatin, cyclophosphamide by resazurin dye based analysis (reference value: 91.53 +/- 1.15%)"}, "HD-MB03 [5]": {"test_system": "HD-MB03", "experiment": "Sensitization of chemotherapy induced cytotoxicity against human HD-MB03 cells assessed as inhibition of cell growth at 20 uM incubated for 72 hrs in presence of 2 unit of vincristine, etoposide, cisplatin, cyclophosphamide by resazurin dye based analysis (reference value: 97.7 +/- 1.3%)"}, "HD-MB03 [6]": {"test_system": "HD-MB03", "experiment": "Cytotoxicity against human HD-MB03 cells assessed as inhibition of cell growth at 1.25 uM incubated for 72 hrs by resazurin dye based analysis relative to control", "how_it_was_run": "as §2"}, "HD-MB03 [7]": {"test_system": "HD-MB03", "experiment": "Sensitization of chemotherapy induced cytotoxicity against human HD-MB03 cells assessed as inhibition of cell growth at 2.5 uM incubated for 72 hrs in presence of 0.25 unit of vincristine, etoposide, cisplatin, cyclophosphamide by resazurin dye based analysis (reference value: 73.44 +/- 0.92%)"}, "HD-MB03 [8]": {"test_system": "HD-MB03", "experiment": "Sensitization of chemotherapy induced cytotoxicity against human HD-MB03 cells assessed as inhibition of cell growth at 20 uM incubated for 72 hrs in presence of 0.12 unit of vincristine, etoposide, cisplatin, cyclophosphamide by resazurin dye based analysis (reference value: 51.43 +/- 1.17%)"}, "HD-MB03 [9]": {"test_system": "HD-MB03", "experiment": "Sensitization of chemotherapy induced cytotoxicity against human HD-MB03 cells assessed as inhibition of cell growth at 2.5 uM incubated for 72 hrs in presence of 1 unit of vincristine, etoposide, cisplatin, cyclophosphamide by resazurin dye based analysis (reference value: 91.53 +/- 1.15%)"}, "A549": {"test_system": "A549", "experiment": "Antiproliferative activity against human A549 cells assessed as cell growth inhibition incubated for 72 hrs by resazurin dye based analysis", "how_it_was_run": "as §1"}}, "data": [{"smiles": "CC(C(=O)N1CCOCC1)N1C(=O)S/C(=C\\c2cccc(O)c2O)C1=O", "note": "(racemic)", "values": [{"measurement": "GI50", "setting": "HD-MB03 [1]", "value": 11.2, "unit": "µM"}, {"measurement": "Activity", "setting": "HD-MB03 [2]", "value": 6.11, "unit": "%"}, {"measurement": "inhibition at 20 µM", "setting": "HD-MB03 [3]", "value": 52.9, "unit": "%"}, {"measurement": "inhibition at 10 µM", "setting": "HD-MB03 [4]", "value": 92, "unit": "%"}, {"measurement": "inhibition at 20 µM", "setting": "HD-MB03 [5]", "value": 90.5, "unit": "%"}, {"measurement": "inhibition at 1.25 µM", "setting": "HD-MB03 [6]", "value": -11.8, "unit": "%"}, {"measurement": "inhibition at 2.5 µM", "setting": "HD-MB03 [7]", "value": 69.9, "unit": "%"}, {"measurement": "inhibition at 20 µM", "setting": "HD-MB03 [8]", "value": 75, "unit": "%"}, {"measurement": "inhibition at 2.5 µM", "setting": "HD-MB03 [9]", "value": 92, "unit": "%"}, {"measurement": "GI50", "setting": "A549", "value": 28, "unit": "µM"}]}]}
